According to publication PMC2774150 (Apmis, 2008):
“Also recorded” adds a separate entry of the source. Like-named read-outs stand apart in the source and are kept apart here. One block for each molecule: values may come before it.

Experiments:
[1] = cited from earlier work
[2] = test system: histone acetylation in peripheral blood lymphocytes; details: clinical study; cited from earlier work
[3] = test system: acetylated H4 in A2780 ovarian cancer cells; assay: H4 acetylation by immunohistochemistry in paraffin-embedded A2780 cell blocks; type: cell-based, human; details: 1 μM for 1 h
[4] = test system: H4 acetylation in A2780 ovarian cancer model; assay: Experiment 1: H4 acetylation in vivo, A2780 xenograft; parameters: species or system NMRI nude mice; details: 100 mg/kg single i.v., 1 h
Procedure, shortened: (§1)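 Female NMRI nude mice, 6–8 weeks old, received about 10^7 cells with matrigel s.c. into the flank under Hypnorm/Dormicum. They were given 100 mg/kg test compound i.v. or vehicle (L-arginine 200 mg/kg in isotonic sterile saline) and killed after 1 h. Formalin-fixed, paraffin-embedded tumors were immunostained for acetylated H4 (mouse monoclonal T25, acetyl-Lys8/Lys12, 1:13,000; TEG pH 9 retrieval; EnVision+/DAB) and scored 0–3.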

[5] = test system: H4 acetylation in HCT-116 colon cancer model; assay: Experiment 1: H4 acetylation in vivo, HCT-116 xenograft; parameters: species or system NMRI nude mice; details: 100 mg/kg single i.v., 1 h
Procedure, shortened: as §1

[6] = test system: H4 acetylation in A548 lung cancer model; assay: Experiment 1: H4 acetylation in vivo, A549 xenograft; parameters: species or system NMRI nude mice; details: 100 mg/kg single i.v., 1 h
Procedure, shortened: as §1

[7] = test system: H4 acetylation in PC-3 prostate cancer model; assay: Experiment 1: H4 acetylation in vivo, PC-3 xenograft; parameters: species or system NMRI nude mice; details: 100 mg/kg single i.v., 1 h
Procedure, shortened: as §1

[8] = test system: H4 acetylation in MCF-7 model; assay: Experiment 1: H4 acetylation in vivo, MCF-7 xenograft; parameters: species or system NMRI nude mice; details: 100 mg/kg single i.v., 1 h
Procedure, shortened: as §1

[9] = test system: acetylated H4 in A2780 xenograft; assay: Experiment 2: H4 acetylation in A2780 biopsies and representative tumors; type: in vivo, NMRI nude mice; details: 100 mg/kg i.v., 1 h, A2780, Fig. 4A
Procedure, shortened: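 Mice bearing HCT-116, A2780, PC-3 or MCF-7 tumors (500–1000 mg) received 100 mg/kg test compound i.v. or vehicle and were killed after 1 h. Biopsies were taken with an 18G needle, aspirating while rotating. Biopsies and the remaining tumor were formalin-fixed, paraffin-embedded and stained with anti-acetyl-H4 T25 (1:13,000). Staining was scored negative, weak, moderate or strong (0–3).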

[10] = test system: H4 acetylation in A2780 biopsies and tumors; assay: Experiment 3: time dependence of H4 acetylation in A2780 biopsies and tumors; type: in vivo, NMRI nude mice; details: for H4 acetylation, 1 h biopsy / H4 acetylation, 2 h biopsy / H4 acetylation, 3 h biopsy / H4 acetylation, 3 h tumor / H4 acetylation, 6 h biopsy / H4 acetylation, 6 h tumor: individual mice
Procedure, shortened: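 Sixteen NMRI nude mice with small (300–400 mg) or large (1500–1800 mg) A2780 s.c. tumors received 100 mg/kg test compound i.v. at time zero. A pretreatment biopsy (large tumors only) and one post-dose 18G needle biopsy (1–6 h) were taken under isoflurane. Whole tumors were excised at 3, 6 or 24 h. Paraffin sections were stained with T25 anti-acetyl-H4 (1:13,000) and scored 0–3.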

[11] = test system: p21 expression in A2780 xenograft; assay: Experiment 3: p21 expression in A2780 biopsies and tumors; type: in vivo, NMRI nude mice
Procedure, shortened: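 In A2780 xenografts (small 300–400 mg or large 1500–1800 mg), mice received 100 mg/kg test compound i.v. Pretreatment (large tumors) and post-dose needle biopsies were taken between 1 and 6 h; whole tumors were taken at 3, 6 or 24 h. Paraffin sections were immunostained for p21 (monoclonal EA10, 1:80; TEG pH 9 retrieval; EnVision+/DAB) and nuclear versus cytoplasmic staining was recorded.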

[12] = test system: H4 acetylation in A2780 xenograft tumor; assay: Experiment 4: H4 acetylation score in A2780 tumor; type: in vivo, NMRI nude mice
Procedure, shortened: (§2)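 Groups of 3–4 NMRI nude mice with s.c. A2780 xenografts (500–1000 mg) received a single 200 mg/kg test compound dose i.v. or vehicle (L-arginine 400 mg/kg in isotonic sterile saline). Mice were killed at 15 min, 30 min, 1, 2 or 3 h. Tumor and spleen were halved, and one part was immunostained with T25 anti-acetyl-H4. Scores were 0–3 per mouse, averaged per time point.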

H4 acetylation in spleen = assay: Experiment 4: H4 acetylation score in spleen; type: in vivo, NMRI nude mice; details: 200 mg/kg i.v.
Procedure, shortened: as §2

[13] = Experiment 4: belinostat in plasma, tumor and spleen by LC-MS/MS; type: in vivo, NMRI nude mice
Procedure, shortened: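 A2780 xenograft mice received 200 mg/kg i.v. once; lithium-heparin plasma, tumor and spleen were collected at 15 min–3 h. Plasma was protein-precipitated with a 13C-labelled internal standard, dried and redissolved in 10% HCOOH/ACN. Tissues were homogenized in water/ACN/methanol containing internal standard (1 μg/ml). Analysis used LC-MS/MS on UPLC C18 (0.05% HCOOH/ACN, 5 min gradient, 0.5 ml/min), reporting ng/ml plasma and ng/g tissue.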

[14] = test system: H4 acetylation in peripheral canine blood; details: 10 min after i.v. infusion given over 45 min, total dose 50 mg/kg; cited from earlier work
[15] = test system: H4 acetylation in histones extracted from A2780 cells; details: cited from earlier work
[16] = test system: H4 acetylation in peripheral blood from A2780 xenografts; details: 3 h after treatment, 40 mg/kg i.p.; cited from earlier work
[17] = 100 mg/kg i.v., large tumors (1500–1800 mg)
[18] = 100 mg/kg i.v., small tumors (300–400 mg)
[19] = 200 mg/kg i.v., individual mice
[20] = 200 mg/kg i.v., individual mice, listed as Belinostat
[21] = single treatment 200 mg/kg i.v.
[22] = individual mice, listed as Belinostat

SMILES: Nc1ccccc1NC(=O)c1ccc(CNC(=O)OCc2cccnc2)cc1 [MS-275]
pharmacokinetics (linearity) [1]: linear, dose-independent

SMILES: O=C(CCCCCCC(=O)Nc1ccccc1)NO [vorinostat, suberoylanilide hydroxamic acid]
pharmacokinetics (linearity) ([1]; dose proportional increases in Cmax and AUC): linear
half-life of acetylated histones at higher doses [2]: increased

distribution to tumor and spleen tissue ([13]; 200 mg/kg i.v. single dose): similar
belinostat plasma concentration at maximal acetylation ([13]; 200 mg/kg i.v., 1 h after treatment, Fig. 8): above 10^3 ng/ml
SMILES: O=C(/C=C/c1cccc(S(=O)(=O)Nc2ccccc2)c1)NO [belinostat]
H4 acetylation [3]: strong (strong (score=3))
H4 acetylation signal [4]: strongest signal
H4 acetylation [5]: caused H4 acetylation
H4 acetylation [6]: caused H4 acetylation
H4 acetylation [7]: Weak
H4 acetylation [8]: Weak
H4 acetylation in both biopsies and tumors [9]: strong (III) or moderate (IV)
H4 acetylation after 6 and 24 h ([10]; 100 mg/kg i.v.): weak or no
H4 acetylation, general findings at 3 h ([10]; 100 mg/kg i.v.): weak or moderate
H4 acetylation in biopsy, same mouse (Fig. 4B) ([10]; 100 mg/kg i.v., 1 h after treatment): strong (strong (score=3))
removed tumors with strong H4 acetylation ([10]; 100 mg/kg i.v., 3 h after treatment): 1/10
acetylation period ([10]; 100 mg/kg i.v., Experiment 3, not extended at 200 mg/kg): 1 to 2 h
H4 acetylation in tumor, same mouse (Fig. 4B) ([10]; 100 mg/kg i.v., after 3 h): weak (weak (score=1))
H4 acetylation, 1 h biopsy [10, 17]: Strong
H4 acetylation, 2 h biopsy [10, 17]: Strong
H4 acetylation, 3 h biopsy [10, 17]: Strong
H4 acetylation, 3 h tumor [10, 17]: Moderate and Weak
H4 acetylation, 6 h biopsy [10, 17]: Weak
H4 acetylation, 6 h tumor [10, 17]: Weak
H4 acetylation, all biopsies collected 2 h after treatment ([10]; 100 mg/kg i.v., n=4): strong (strong (score=3))
H4 acetylation, all biopsies collected 1 h after treatment ([10]; 100 mg/kg i.v., n=5): strong (strong (score=3))
H4 acetylation, 1 h biopsy [10, 18]: Strong
H4 acetylation, 2 h biopsy [10, 18]: Strong
H4 acetylation, 3 h biopsy [10, 18]: Moderate; also recorded: Strong
H4 acetylation, 3 h tumor [10, 18]: Weak and Moderate and Strong
H4 acetylation, 6 h biopsy [10, 18]: Weak
H4 acetylation, 6 h tumor [10, 18]: Weak
time at which H4 acetylation reached base line level ([10]; after treatment, A2780 xenograft): 3 h
biopsies with moderate cytoplasmic p21 expression ([11]; 100 mg/kg i.v., 2 h, one of four biopsies): 25%
tumors with strong cytoplasmic p21 expression ([11]; 100 mg/kg i.v., 3 h, 10 tumors): 10%
tumors with weak cytoplasmic p21 expression ([11]; 100 mg/kg i.v., 3 h, 10 tumors): 50%
cytoplasmic p21 expression, all biopsies removed after 6 h ([11]; 100 mg/kg i.v., 6 h): moderate-to-strong
tumors with strong cytoplasmic p21 expression ([11]; 100 mg/kg i.v., 6 h, four tumors): 25%
cytoplasmic p21 expression after 24 h ([11]; 100 mg/kg i.v., 24 h): disappeared
time of p21 induction in the cytoplasm ([11]; after belinostat treatment): about 3 h
H4 acetylation (score), tumor, 15 min [12, 19]: weak-to-moderate
H4 acetylation (score), tumor, 1 h [12, 19]: strong (strong (score=3))
H4 acetylation (score), tumor, 3 h [12, 19]: weak and moderate
H4 acetylation (score), tumor, 15 min [12, 20]: Moderate (2); also recorded: No (0); also recorded: Weak (1)
H4 acetylation (score), tumor, 30 min [12, 20]: Moderate (2); also recorded: Strong (3); also recorded: Weak (1)
H4 acetylation (score), tumor, 1 h [12, 20]: Strong (3)
H4 acetylation (score), tumor, 2 h [12, 20]: Moderate (2); also recorded: Strong (3)
H4 acetylation (score), tumor, 3 h [12, 20]: Moderate (2); also recorded: Weak (1)
H4 acetylation score, tumor, mean, 15 min ([12]; 200 mg/kg i.v., score 0-3): 1.25
H4 acetylation score, tumor, mean, 30 min ([12]; 200 mg/kg i.v., score 0-3): 2
H4 acetylation score, tumor, mean, 1 h ([12]; 200 mg/kg i.v., score 0-3): 3
H4 acetylation score, tumor, mean, 2 h ([12]; 200 mg/kg i.v., score 0-3): 2.33
H4 acetylation score, tumor, mean, 3 h ([12]; 200 mg/kg i.v., score 0-3): 1.67
time at which increased acetylated H4 was detected in tumor tissue [12, 21]: 15 min
time of maximal H4 acetylation level [12, 21]: 1 h
H4 acetylation (score), spleen, 2 h (H4 acetylation in spleen; individual mice): Moderate (2)
H4 acetylation (score), spleen, 15 min (H4 acetylation in spleen; [22]): Moderate (2); also recorded: Weak (1)
H4 acetylation (score), spleen, 30 min (H4 acetylation in spleen; [22]): Strong (3); also recorded: Moderate (2)
H4 acetylation (score), spleen, 1 h (H4 acetylation in spleen; [22]): Strong (3); also recorded: Moderate (2)
H4 acetylation (score), spleen, 3 h (H4 acetylation in spleen; [22]): Weak (1); also recorded: No (0)
H4 acetylation score, spleen, mean, 15 min (H4 acetylation in spleen; score 0-3): 1.5
H4 acetylation score, spleen, mean, 30 min (H4 acetylation in spleen; score 0-3): 2.5
H4 acetylation score, spleen, mean, 1 h (H4 acetylation in spleen; score 0-3): 2.75
H4 acetylation score, spleen, mean, 2 h (H4 acetylation in spleen; score 0-3): 2
H4 acetylation score, spleen, mean, 3 h (H4 acetylation in spleen; score 0-3): 0.67
H4 acetylation in peripheral canine blood [14]: increased
H4 acetylation in histones extracted from A2780 cells ([15]; 30 min after treatment with 1 μM): increased
H4 acetylation in histones extracted from A2780 cells ([15]; 3 h after treatment, 1 μM): returned to base line levels
H4 acetylation in peripheral blood from A2780 xenografts [16]: returned to base line levels
